Reference: ChEMBL document CHEMBL1122651, “5-Aryl-3-azabicyclo[3.2.0]heptan-6-one ketals, compounds with morphine-like analgesic activity” (J Med Chem, 1984)

What was measured:
[1] = organism: Rattus norvegicus; assay: animal or person; conditions: po
[2] = organism: Rattus norvegicus; assay: Concentration of drug required to inhibit the stereospecific binding of [3H]-naloxone (5 nM) to homogenates of rat brain minus cerebellum in the absence of 100 mM NaCl; type: functional, organism-based
[3] = system: Rattus norvegicus; assay: Analgesic activity of subcutaneously administered compound was determined by the inflamed rat-paw reversal of abnormal (three-legged) gait; 0.06-2.0; conditions: sc
[4] = organism: Rattus norvegicus; conditions: Brain, at 25 µM
[5] = organism: Rattus norvegicus; conditions: Brain, at 0.78 µM
[6] = organism: Rattus norvegicus; assay: (§1) Concentration of drug required to inhibit the stereospecific binding of [3H]naloxone (5 nM) to homogenates of rat brain minus cerebellum in the presence of 100 mM NaCl
[7] = system: Rattus norvegicus; assay: Analgesic activity of intraperitoneally administered compound was determined by the inflamed rat-paw reversal of abnormal (three-legged) gait; R (reject) highest dose tested inactive; type: functional; conditions: ip
Outline: (§2)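 Rats with an inflamed paw and abnormal three-legged gait, dosed with compound or vehicle. Reversal of the abnormal gait is scored. A reduction of abnormal gait of at least 50% counts as a positive analgesic response. ED50 and 95% confidence limits by Finney's linear arc sine transformation.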

[8] = organism: Rattus norvegicus; assay: as §1; type: functional
Outline: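 Displacement of [3H]naloxone (5 nM) from stereospecific sites in rat brain homogenate (minus cerebellum), run with 100 mM NaCl added. Eight displacing ligand concentrations, each analysis in triplicate. Value is the drug concentration giving 50% inhibition of binding.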

[9] = system: Rattus norvegicus; assay: Analgesic activity of perorally administered compound was determined by the inflamed rat-paw reversal of abnormal (three-legged) gait; type: functional; conditions: po
Outline: as §2

[10] = organism: Rattus norvegicus; assay: Ability to displace [3H]naloxone binding from homogenates of rat brain minus cerebellum at the concentration of 0.78 uM
Outline: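 Competition binding of [3H]naloxone to rat brain homogenate with cerebellum removed. Pert–Snyder procedure as modified by Ong et al. Percent inhibition of stereospecific binding read at a single drug concentration of 0.78 μM.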

[11] = system: Rattus norvegicus; assay: Analgesic activity of intraperitoneally administered compound was determined by the inflamed rat-paw reversal of abnormal (three-legged) gait; 4/4 Active; type: functional; conditions: ip
Outline: as §2

[12] = system: Rattus norvegicus; assay: Analgesic activity of intraperitoneally administered compound was determined by the inflamed rat-paw reversal of abnormal (three-legged) gait; type: functional; conditions: ip
Outline: as §2

[13] = system: Rattus norvegicus; assay: Analgesic activity of intraperitoneally administered compound was determined by the inflamed rat-paw reversal of abnormal (three-legged) gait; 8/10 Active; type: functional; conditions: ip
Outline: as §2

Compound	IC50 [2]	inhibition [4]	IC50 [8]	further results
CN1CC[C@]23c4c5ccc(O)c4O[C@H]2[C@@H](O)C=C[C@H]3[C@H]1C5.CN1CC[C@]23c4c5ccc(O)c4O[C@H]2[C@@H](O)C=C[C@H]3[C@H]1C5.O=S(=O)(O)O	74 nM	100%	–	ED50 [1]: 35 mg/kg; ED50 [3]: 0.4 mg/kg; inhibition [5]: 97%; IC50 [6]: 380 nM
COc1cccc(C23CN(C)CC2CC3=O)c1 (stereo not drawn)	–	22%	–	ED50 [7]: 25 mg/kg; inhibition [5]: 12%
COc1ccc2c3c1O[C@H]1[C@@H](O)C=C[C@H]4[C@@H](C2)N(C)CC[C@@]341 [CODEINE]	2600 nM	–	22000 nM	–
COc1cccc(C23CN(C)CC2CC3(OC)OC)c1 (stereo not drawn)	9920 nM	61%	62500 nM	ED50 [9]: 4 mg/kg; inhibition [10]: 7%
COC1(OC)CC2CN(C)CC21c1ccccc1 (stereo not drawn)	–	62%	–	ED50 [11]: < 25 mg/kg; inhibition [10]: 13%
C=CCN1CC[C@]23CCCC[C@H]2[C@H]1Cc1ccc(O)cc13 [LEVALLORPHAN]	9 nM	–	34 nM	–
C=CCN1CC[C@]23c4c5ccc(O)c4O[C@H]2C(=O)CC[C@@]3(O)[C@H]1C5 [NALOXONE]	46 nM	–	42 nM	–
COc1cccc(C23CNCC2CC3(OC)OC)c1 (stereo not drawn)	–	–	–	ED50 [12]: > 25 mg/kg
COc1cccc(C23CN(C)CC2CC32OCC(C)(C)CO2)c1.O=C(O)/C=C/C(=O)O (stereo not drawn)	–	–	–	ED50 [13]: < 25 mg/kg
COC1(OC)CC2CN(C)CC21c1ccc(C)cc1 (stereo not drawn)	–	62%	–	ED50 [7]: 25 mg/kg; inhibition [10]: 11%
COC1(OC)CC2CN(C)CC21c1cccc(O)c1 (stereo not drawn)	61 nM	99%	579 nM	inhibition [5]: 85%; ED50 [12]: ~3 mg/kg
